The source made the active and inactive calls. The calls are words filed in the database; no cut-off is given here.
Assays:
[1] = biological target: Toll-like receptor 1/2 (Homo sapiens) (UniProt O60603+Q15399); experiment: Antagonist activity at human TLR1/2 expressed in HEK293 cells assessed as decrease in Pam3CSK4-induced NF-kappaB activation-mediated SEAP production at 10^-9 to 10^-5 M after 24 hrs by Quanti-blue-based assay; assay type: cell-based
Summary of the method: (§1)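 HEK293 cells stably carrying a human TLR plus an NF-κB-driven SEAP reporter, seeded 5×10^4/well for 24 h at 37 °C, then stimulated: Pam3CSK4 100 µg/mL (TLR1/2), Pam2CSK4 100 µg/mL, poly I:C 5 µg/mL (TLR3), LPS 20 ng/mL (TLR4), flagellin 100 ng/mL (TLR5), R848 1 µg/mL (TLR7, TLR8), CpG-ODN2006 1 µg/mL (TLR9). After 24 h with compound, supernatant mixed with QUANTI-Blue, 1 h 37 °C, OD 620 nm.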

[2] = biological target: Toll-like receptor 5 (Homo sapiens) (UniProt O60602); experiment: Antagonist activity at human TLR5 expressed in HEK293 cells assessed as decrease in flagellin-induced NF-kappaB activation-mediated SEAP production at 10^-9 to 10^-5 M after 24 hrs by Quanti-blue-based assay; assay type: cell-based; summary of the method: as §1
Toll-like receptor 5 (Homo sapiens), sequence (O60602 whole entry): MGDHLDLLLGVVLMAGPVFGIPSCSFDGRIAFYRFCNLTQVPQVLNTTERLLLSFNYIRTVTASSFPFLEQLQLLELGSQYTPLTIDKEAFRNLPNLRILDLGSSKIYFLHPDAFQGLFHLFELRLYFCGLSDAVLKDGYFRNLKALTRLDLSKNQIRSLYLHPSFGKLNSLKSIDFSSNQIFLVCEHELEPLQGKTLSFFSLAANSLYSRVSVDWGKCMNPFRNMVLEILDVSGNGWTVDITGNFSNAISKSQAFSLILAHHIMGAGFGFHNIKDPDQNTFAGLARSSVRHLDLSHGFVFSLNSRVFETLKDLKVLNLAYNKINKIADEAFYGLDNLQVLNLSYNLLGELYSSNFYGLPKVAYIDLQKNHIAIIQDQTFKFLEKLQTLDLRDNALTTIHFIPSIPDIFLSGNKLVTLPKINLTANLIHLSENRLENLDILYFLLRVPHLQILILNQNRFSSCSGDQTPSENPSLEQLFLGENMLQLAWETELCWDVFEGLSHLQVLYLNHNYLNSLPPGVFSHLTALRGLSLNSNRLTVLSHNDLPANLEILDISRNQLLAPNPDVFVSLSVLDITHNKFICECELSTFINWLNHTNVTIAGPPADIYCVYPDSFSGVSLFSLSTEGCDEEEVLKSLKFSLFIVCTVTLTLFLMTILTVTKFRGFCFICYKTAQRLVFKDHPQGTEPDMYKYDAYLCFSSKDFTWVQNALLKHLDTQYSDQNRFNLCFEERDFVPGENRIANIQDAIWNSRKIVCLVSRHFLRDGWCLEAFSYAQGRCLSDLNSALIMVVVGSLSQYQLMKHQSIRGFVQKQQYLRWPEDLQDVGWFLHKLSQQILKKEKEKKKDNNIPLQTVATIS

[3] = biological target: Toll-like receptor 4 (Homo sapiens) (UniProt O00206); experiment: Antagonist activity at human TLR4 expressed in HEK293 cells assessed as decrease in LPS-induced NF-kappaB activation-mediated SEAP production at 10^-9 to 10^-5 M after 24 hrs by Quanti-blue-based assay; assay type: cell-based; summary of the method: as §1
Toll-like receptor 4 (Homo sapiens), sequence (O00206 whole entry): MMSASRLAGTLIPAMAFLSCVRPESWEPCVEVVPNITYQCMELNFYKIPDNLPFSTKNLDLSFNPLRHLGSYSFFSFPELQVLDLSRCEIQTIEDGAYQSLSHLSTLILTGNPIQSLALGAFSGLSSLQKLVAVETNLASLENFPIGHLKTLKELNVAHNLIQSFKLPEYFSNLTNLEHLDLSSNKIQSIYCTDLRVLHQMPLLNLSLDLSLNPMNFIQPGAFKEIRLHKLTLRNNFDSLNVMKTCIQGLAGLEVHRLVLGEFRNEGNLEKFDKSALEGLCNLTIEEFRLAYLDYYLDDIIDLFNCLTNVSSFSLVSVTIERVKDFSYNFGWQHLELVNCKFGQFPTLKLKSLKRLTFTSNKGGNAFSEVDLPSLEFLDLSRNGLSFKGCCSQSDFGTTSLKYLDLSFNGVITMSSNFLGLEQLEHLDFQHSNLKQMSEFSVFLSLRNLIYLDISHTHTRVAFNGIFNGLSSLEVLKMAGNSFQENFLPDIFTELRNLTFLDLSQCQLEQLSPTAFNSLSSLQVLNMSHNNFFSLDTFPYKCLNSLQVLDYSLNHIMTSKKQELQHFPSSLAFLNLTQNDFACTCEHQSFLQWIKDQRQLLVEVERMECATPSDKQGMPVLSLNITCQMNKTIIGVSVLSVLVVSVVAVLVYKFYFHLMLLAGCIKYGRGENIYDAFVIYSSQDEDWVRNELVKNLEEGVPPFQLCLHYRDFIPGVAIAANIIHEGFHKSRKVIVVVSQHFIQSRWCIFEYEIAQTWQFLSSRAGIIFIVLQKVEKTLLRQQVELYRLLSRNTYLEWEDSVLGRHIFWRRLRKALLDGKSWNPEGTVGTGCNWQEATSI

HeLa [4] = experiment: Induction of apoptosis in human HeLa cells after 24 hrs by Annexin-V FITC/propidium iodide staining based flow cytometry; assay type: functional, cell-based
Summary of the method: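 HeLa cells, 3×10^5/well, attached 24 h, then DMSO or 5, 10, 20 µM for 24 h; harvested with EDTA-free 0.25% trypsin, Annexin V-FITC/PI double stained, flow cytometry; early plus late apoptotic fractions counted; three independent experiments.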

HeLa [5] = experiment: Cell cycle arrest in human HeLa cells assessed as accumulation at G0/G1 phase at 5 uM after 24 hrs by propidium iodide staining based flow cytometry (reference value: 49.4%); assay type: functional
Summary of the method: (§2)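 HeLa cells, 3×10^5/well, attached overnight, switched to serum-free medium for synchronisation, then DMSO or 5, 10, 20 µM for 24 h; cells fixed, PI-stained, G0/G1, S and G2/M fractions by flow cytometry; n = 3, mean ± SD.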

TLR2/TLR6 (Homo sapiens) = TLR2/TLR6 (Homo sapiens) (UniProt O60603+Q9Y2C9); experiment: Antagonist activity at human TLR2/6 expressed in HEK293 cells assessed as decrease in Pam2CSK4-induced NF-kappaB activation-mediated SEAP production at 10^-9 to 10^-5 M after 24 hrs by Quanti-blue-based assay; assay type: cell-based; summary of the method: as §1
[6] = biological target: Toll-like receptor 3 (Homo sapiens) (UniProt O15455); experiment: Antagonist activity at human TLR3 expressed in HEK293 cells assessed as decrease in poly I:C-induced NF-kappaB activation-mediated SEAP production at 10^-9 to 10^-5 M after 24 hrs by Quanti-blue-based assay; assay type: cell-based; summary of the method: as §1
Toll-like receptor 3 (Homo sapiens), sequence (O15455 whole entry): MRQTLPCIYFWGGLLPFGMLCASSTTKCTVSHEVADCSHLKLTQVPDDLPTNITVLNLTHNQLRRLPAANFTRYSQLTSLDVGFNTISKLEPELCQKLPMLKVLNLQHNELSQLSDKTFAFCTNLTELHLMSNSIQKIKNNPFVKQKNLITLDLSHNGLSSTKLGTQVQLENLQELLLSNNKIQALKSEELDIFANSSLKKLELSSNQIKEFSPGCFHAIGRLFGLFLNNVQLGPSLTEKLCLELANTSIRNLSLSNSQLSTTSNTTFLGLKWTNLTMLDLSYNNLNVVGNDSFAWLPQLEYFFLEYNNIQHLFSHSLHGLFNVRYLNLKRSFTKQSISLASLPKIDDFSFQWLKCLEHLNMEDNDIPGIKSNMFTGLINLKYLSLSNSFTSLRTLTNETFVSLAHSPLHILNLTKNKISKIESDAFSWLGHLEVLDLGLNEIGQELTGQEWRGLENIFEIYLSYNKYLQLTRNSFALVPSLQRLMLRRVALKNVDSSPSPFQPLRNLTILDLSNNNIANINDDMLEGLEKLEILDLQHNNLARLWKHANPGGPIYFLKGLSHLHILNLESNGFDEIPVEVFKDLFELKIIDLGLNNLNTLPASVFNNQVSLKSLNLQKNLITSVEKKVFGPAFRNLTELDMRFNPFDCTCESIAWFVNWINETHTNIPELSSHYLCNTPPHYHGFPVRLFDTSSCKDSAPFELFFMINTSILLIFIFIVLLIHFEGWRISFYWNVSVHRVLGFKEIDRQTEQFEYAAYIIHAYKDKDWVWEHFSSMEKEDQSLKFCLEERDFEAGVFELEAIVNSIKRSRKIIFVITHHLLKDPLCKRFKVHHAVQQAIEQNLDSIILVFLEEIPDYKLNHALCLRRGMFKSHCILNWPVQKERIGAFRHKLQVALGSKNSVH

[7] = biological target: T1, Protein kinase C (PKC) (Homo sapiens) (UniProt O94806+P41743+P17252+P05129+Q05655+P05771+Q05513+Q02156+P24723+Q15139+Q04759); experiment: (§3) Inhibition of PKC in TLR null HEK-blue cells assessed as inhibition of PMA-induced NF-kappaB activation-mediated SEAP production after 24 hrs by Quanti-blue-based assay; assay type: cell-based
Protein kinase C (PKC) [8] = experiment: as §3; assay type: cell-based, Homo sapiens
[9] = biological target: T1, Protein kinase C (PKC) (Homo sapiens); experiment: (§4) Inhibition of PKC in HEK-blue cells expressing human TLR7 assessed as inhibition of PMA-induced NF-kappaB activation-mediated SEAP production after 24 hrs by Quanti-blue-based assay; assay type: cell-based
Protein kinase C (PKC) [10] = experiment: as §4; assay type: cell-based
[11] = Inhibition of IFN-gamma-induced NFkappaB activation in mouse RAW264.7 cells assessed as reduction in nitric oxide production after 18 hrs by DAN assay; assay type: cell-based; conditions: RAW264.7, 18 h
Summary of the method: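 Mouse RAW 264.7 macrophages stimulated with IFN-γ alongside compound; NF-κB-mediated NO output measured by the 2,3-diaminonaphthalene (DAN) nitrite assay.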

[12] = biological target: Inhibitor of nuclear factor kappa-B kinase subunit alpha/beta (Mus musculus) (UniProt Q60680+O88351); experiment: Inhibition of IKK-alphabeta in mouse RAW264.7 cells assessed as reduction in LPS-induced IKK-alphabeta phosphorylation at 1 to 10 uM preincubated for 1 hr followed by LPS stimulation for 15 to 30 mins by Western blot method; assay type: cell-based
Summary of the method: (§5)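 RAW 264.7 cells, 3×10^6 per dish overnight, pretreated 1 h with 1, 5 or 10 µM, then LPS 100 ng/mL for 15 or 30 min; nuclear/cytoplasmic lysates (20–30 µg) run on 10% SDS-PAGE, immunoblotted for phospho/total proteins, GAPDH loading control, ECL, densitometry; three independent experiments.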

[13] = biological target: NF-kappa-B inhibitor alpha (Mus musculus) (UniProt Q9Z1E3); experiment: Inhibition of LPS-induced IkB-alpha phosphorylation in mouse RAW264.7 cells at 1 to 10 uM preincubated for 1 hr followed by LPS stimulation for 15 to 30 mins by Western blot method; assay type: cell-based; summary of the method: as §5
NF-kappa-B inhibitor alpha (Mus musculus), sequence (Q9Z1E3 whole entry): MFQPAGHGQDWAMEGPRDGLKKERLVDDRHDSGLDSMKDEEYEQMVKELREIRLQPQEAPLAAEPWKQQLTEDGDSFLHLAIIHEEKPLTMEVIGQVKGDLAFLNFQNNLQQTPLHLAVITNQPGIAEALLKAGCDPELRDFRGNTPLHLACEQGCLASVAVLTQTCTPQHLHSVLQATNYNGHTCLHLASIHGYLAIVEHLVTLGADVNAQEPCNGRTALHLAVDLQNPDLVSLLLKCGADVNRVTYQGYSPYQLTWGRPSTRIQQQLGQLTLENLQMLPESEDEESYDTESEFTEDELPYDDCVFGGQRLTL

[14] = biological target: MAP kinase p38 (Mus musculus) (UniProt P47811+O08911+Q9WUI1+Q9Z1B7); experiment: Inhibition of LPS-induced p38 MAPK phosphorylation in mouse RAW264.7 cells at 1 to 10 uM preincubated for 1 hr followed by LPS stimulation for 15 to 30 mins by Western blot method; assay type: cell-based; summary of the method: as §5
[15] = biological target: Proto-oncogene tyrosine-protein kinase Src (Mus musculus) (UniProt P05480); experiment: Inhibition of LPS-induced SRC phosphorylation in mouse RAW264.7 cells preincubated for 1 hr followed by LPS stimulation for 30 mins by Western blot method; assay type: cell-based; summary of the method: as §5
Proto-oncogene tyrosine-protein kinase Src (Mus musculus), sequence (P05480 2-535 limits assumed): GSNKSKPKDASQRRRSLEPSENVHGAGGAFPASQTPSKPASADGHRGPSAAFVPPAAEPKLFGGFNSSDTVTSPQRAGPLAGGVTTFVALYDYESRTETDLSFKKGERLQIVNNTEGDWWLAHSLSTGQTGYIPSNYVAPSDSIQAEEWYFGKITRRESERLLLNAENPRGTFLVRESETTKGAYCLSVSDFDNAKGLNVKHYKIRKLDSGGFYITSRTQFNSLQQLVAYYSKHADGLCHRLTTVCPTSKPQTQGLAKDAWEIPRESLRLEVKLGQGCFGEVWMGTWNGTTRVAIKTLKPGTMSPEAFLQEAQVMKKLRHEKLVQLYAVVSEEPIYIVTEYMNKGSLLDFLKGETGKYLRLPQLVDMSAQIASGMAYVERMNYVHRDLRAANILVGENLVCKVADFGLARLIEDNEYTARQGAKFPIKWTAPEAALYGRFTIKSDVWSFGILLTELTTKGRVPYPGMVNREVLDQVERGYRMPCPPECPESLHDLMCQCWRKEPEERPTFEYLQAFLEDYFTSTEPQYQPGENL

[16] = biological target: Tyrosine-protein kinase SYK (Mus musculus) (UniProt P48025); experiment: Inhibition of LPS-induced SYK phosphorylation in mouse RAW264.7 cells preincubated for 1 hr followed by LPS stimulation for 30 mins by Western blot method; assay type: cell-based; summary of the method: as §5
Tyrosine-protein kinase SYK (Mus musculus), sequence (P48025 whole entry, looked up): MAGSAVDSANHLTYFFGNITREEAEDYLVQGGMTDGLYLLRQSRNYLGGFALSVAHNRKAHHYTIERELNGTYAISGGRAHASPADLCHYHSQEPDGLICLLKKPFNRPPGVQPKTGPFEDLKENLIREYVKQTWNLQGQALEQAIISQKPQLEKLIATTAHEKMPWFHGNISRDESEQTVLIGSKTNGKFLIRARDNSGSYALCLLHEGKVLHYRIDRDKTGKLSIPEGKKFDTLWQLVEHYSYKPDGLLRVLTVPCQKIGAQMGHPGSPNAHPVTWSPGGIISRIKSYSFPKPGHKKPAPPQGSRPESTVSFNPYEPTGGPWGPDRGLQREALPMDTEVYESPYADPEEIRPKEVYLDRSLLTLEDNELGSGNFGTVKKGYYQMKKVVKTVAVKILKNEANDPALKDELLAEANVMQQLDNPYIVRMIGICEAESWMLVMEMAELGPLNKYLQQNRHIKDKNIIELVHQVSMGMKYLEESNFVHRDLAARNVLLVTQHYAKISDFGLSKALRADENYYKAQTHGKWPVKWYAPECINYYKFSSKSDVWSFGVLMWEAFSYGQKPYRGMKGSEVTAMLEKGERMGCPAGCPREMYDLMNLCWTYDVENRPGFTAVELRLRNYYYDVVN

[17] = biological target: Proto-oncogene tyrosine-protein kinase Src (Homo sapiens) (UniProt P12931); experiment: Inhibition of SRC (unknown origin) at 5 uM using KVEKIGEGTYGVVYK-amide as substrate by ADP-Glo kinase assay relative to control
Proto-oncogene tyrosine-protein kinase Src (Homo sapiens), sequence (P12931 2-536 limits assumed): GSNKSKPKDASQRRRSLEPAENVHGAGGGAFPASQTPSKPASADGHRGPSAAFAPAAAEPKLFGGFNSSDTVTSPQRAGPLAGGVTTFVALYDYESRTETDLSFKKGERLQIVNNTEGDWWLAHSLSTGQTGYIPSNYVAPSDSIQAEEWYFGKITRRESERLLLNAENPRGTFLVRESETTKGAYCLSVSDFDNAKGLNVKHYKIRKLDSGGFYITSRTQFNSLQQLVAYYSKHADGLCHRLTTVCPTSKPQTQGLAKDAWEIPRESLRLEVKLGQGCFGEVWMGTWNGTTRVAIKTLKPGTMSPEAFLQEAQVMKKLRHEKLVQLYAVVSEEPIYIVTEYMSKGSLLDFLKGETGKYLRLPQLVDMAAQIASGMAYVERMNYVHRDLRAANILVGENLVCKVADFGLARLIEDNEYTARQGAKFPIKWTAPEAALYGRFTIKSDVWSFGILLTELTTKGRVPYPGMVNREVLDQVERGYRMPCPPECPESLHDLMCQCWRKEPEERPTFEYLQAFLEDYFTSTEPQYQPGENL

[18] = biological target: Proto-oncogene tyrosine-protein kinase Src (Homo sapiens) (UniProt P12931); experiment: Inhibition of wild-type human partial length SRC (L240 to L536 residues) expressed in bacterial expression system assessed as residual activity at 10 uM by Kinomescan method relative to control
HeLa [19] = experiment: Cell cycle arrest in human HeLa cells assessed as accumulation at G0/G1 phase at 10 uM after 24 hrs by propidium iodide staining based flow cytometry (reference value: 49.4%); assay type: functional; summary of the method: as §2
HeLa [20] = experiment: Cell cycle arrest in human HeLa cells assessed as accumulation at S phase at 20 uM after 24 hrs by propidium iodide staining based flow cytometry (reference value: 34.9%); assay type: functional; summary of the method: as §2
HeLa [21] = experiment: Cell cycle arrest in human HeLa cells assessed as accumulation at G2/M phase at 10 uM after 24 hrs by propidium iodide staining based flow cytometry (reference value: 15.7%); assay type: functional; summary of the method: as §2

In the case of O=C(NNC(=O)c1csc(-c2ccc(Cl)cc2Cl)n1)c1ccccn1, the inhibition [1] is reported as “Active”, the inhibition [2] is reported as “Active” and the inhibition [3] is reported as “Active”. The Activity (HeLa [4]) was “Dose-dependent effect”, the Activity (HeLa [5]) was 37.8% and the inhibition (TLR2/TLR6 (Homo sapiens)) was “Active”. For the same compound, the inhibition [6] was “Active”, the inhibition [7] was “Dose-dependent effect” and the IC50 (Protein kinase C (PKC) [8]) was 370 nM. The inhibition [9] was “Dose-dependent effect”, the IC50 (Protein kinase C (PKC) [10]) was 590 nM and the IC50 [11] was 79 nM. The inhibition [12] was “Active”, the inhibition [13] was “Active” and the inhibition [14] was “inactive”. For the same compound, the inhibition [15] was “Dose-dependent effect”, the inhibition [16] was “Dose-dependent effect” and the inhibition [17] was under 50%. For the same compound, the Activity [18] was 75%, the Activity (HeLa [19]) was 54.7% and the Activity (HeLa [20]) was 29.1%. It also gave an Activity (HeLa [21]) of 3.6%.

Source: ChEMBL document CHEMBL4190396, “Discovery of Novel Small-Molecule Inhibitors of NF-κB Signaling with Antiinflammatory and Anticancer Properties” (J Med Chem, 2018)
